Results on four molecules are retold here after ChEMBL document CHEMBL4177582, “Modifications of flexible nonyl chain and nucleobase head group of (+)-erythro-9-(2's-hydroxy-3's-nonyl)adenine [(+)-EHNA] as adenosine deaminase inhibitors” (Bioorg Med Chem, 2017).

As usually defined, the half-life is the time in which the quantity being followed falls by half. A high value points to slow loss. What is called AUC(0-t) is exposure summed from dosing to a finite time, without extrapolation to infinity. Higher therefore signals high exposure. The term clearance denotes the volume of plasma or blood freed of the substance per unit of time. Lower therefore signals inefficient removal. One may read the Ki as a measure of affinity in units of concentration, obtained from inhibition or displacement.

Series [1] can be described thus: Half life in rat liver microsomes pre-incubated at 37 degC for 5 mins before NADPH addition and measured after 30 mins by LC/MS/MS method. The class given is ADME, microsome. In general terms: Liver microsomes are a subcellular fraction often used to study metabolism.
A short description of series [2]: Drug metabolism in rat liver microsomes assessed as metabolic turnover rate per 0.125 mg/ml protein pre-incubated at 37 degC for 5 mins before NADPH addition and measured after 30 mins by LC/MS/MS method. The format is ADME, microsome. Particulars: 0.5 h.
Series [3] can be described thus: Drug metabolism in rat liver microsomes assessed as drug recovery pre-incubated at 37 degC for 5 mins measured after 30 mins in absence of NADPH by LC/MS/MS method. The format is ADME, microsome. Particulars: read-out: Drug recovery.
Series [4] is described as follows: Drug metabolism in mouse liver microsomes assessed as drug recovery pre-incubated at 37 degC for 5 mins before NADPH addition and measured after 30 mins by LC/MS/MS method. The format is ADME, microsome. Particulars: read-out: Drug recovery.
The nature of series [5]: Drug metabolism in human liver microsomes assessed as metabolic turnover rate per 0.125 mg/ml protein pre-incubated at 37 degC for 5 mins before NADPH addition and measured after 30 mins by LC/MS/MS method. Particulars: 0.5 h. The format is ADME, microsome.
A short description of series [6]: Drug metabolism in human liver microsomes assessed as drug recovery pre-incubated at 37 degC for 5 mins measured after 30 mins in absence of NADPH by LC/MS/MS method. The format is ADME, microsome. To be noted: read-out: Drug recovery.
The nature of series [7]: Drug metabolism in mouse liver microsomes assessed as drug recovery pre-incubated at 37 degC for 5 mins measured after 30 mins in absence of NADPH by LC/MS/MS method. The class given is ADME, microsome. Particulars: read-out: Drug recovery.
Series [8] can be described thus: Drug metabolism in human liver microsomes assessed as drug recovery pre-incubated at 37 degC for 5 mins before NADPH addition and measured after 30 mins by LC/MS/MS method. To be noted: read-out: Drug recovery. The class given is ADME, microsome.
Series [9] is described as follows: Half life in mouse liver microsomes pre-incubated at 37 degC for 5 mins before NADPH addition and measured after 30 mins by LC/MS/MS method. The class given is ADME, microsome.
A short description of series [10]: Drug metabolism in mouse liver microsomes assessed as metabolic turnover rate per 0.125 mg/ml protein pre-incubated at 37 degC for 5 mins before NADPH addition and measured after 30 mins by LC/MS/MS method. The format is ADME, microsome. Particulars: 0.5 h.
Series [11] is described as follows: AUC (0 to t) in Wistar rat at 1 mg/kg, iv after 0.25 to 24 hrs by LC/MS/MS method. The format is ADME, organism-based. Set-up: dose 1 mg/kg, time 0.25-24 hr, route intravenous. To be noted: in vivo. The method, boiled down: (§1)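 Male Wistar rats were given a single intravenous dose. The vehicle was NMP 10%, PEG-300 15%, and 0.1M ammonium acetate buffer q.s. (pH 3). Plasma concentration–time profiles were used to derive AUC0-t, Vss, clearance (mL/min/kg) and t1/2.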

The nature of series [12]: Clearance in Wistar rat at 1 mg/kg, iv after 0.25 to 24 hrs by LC/MS/MS method. The class given is ADME, organism-based. Particulars: in vivo. The method, boiled down:
as §1

A further series deals with T1, Adenosine deaminase (Bos taurus, UniProt P56658).
T1 sequence (P56658 whole entry): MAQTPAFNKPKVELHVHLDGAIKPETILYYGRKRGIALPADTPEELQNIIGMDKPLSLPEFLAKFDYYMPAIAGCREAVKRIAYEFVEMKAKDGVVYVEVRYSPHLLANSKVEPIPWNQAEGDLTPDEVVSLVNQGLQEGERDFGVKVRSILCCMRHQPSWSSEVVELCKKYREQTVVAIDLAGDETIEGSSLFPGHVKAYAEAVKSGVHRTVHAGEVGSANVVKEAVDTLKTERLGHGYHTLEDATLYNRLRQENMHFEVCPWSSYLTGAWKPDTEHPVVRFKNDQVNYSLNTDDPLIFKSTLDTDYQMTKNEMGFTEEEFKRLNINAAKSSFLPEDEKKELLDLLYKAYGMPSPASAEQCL
The experiment in a line: Inhibition of bovine adenosine deaminase pre-incubated for 5 mins before adenosine addition. Particulars: read-out: Ki.

The nature of series [13]: Half life in Wistar rat at 1 mg/kg, iv after 0.25 to 24 hrs by LC/MS/MS method. The format is ADME, organism-based. Particulars: in vivo. The method, boiled down:
as §1

Series [14] can be described thus: Volume of distribution at steady state in Wistar rat at 1 mg/kg, iv after 0.25 to 24 hrs by LC/MS/MS method. The class given is ADME, organism-based. To be noted: in vivo, read-out: Vdss. The method, boiled down: as §1
The nature of series [15]: Half life in human liver microsomes pre-incubated at 37 degC for 5 mins before NADPH addition and measured after 30 mins by LC/MS/MS method. The class given is ADME, microsome.
A short description of series [16]: Drug metabolism in rat liver microsomes assessed as drug recovery pre-incubated at 37 degC for 5 mins before NADPH addition and measured after 30 mins by LC/MS/MS method. The format is ADME, microsome. To be noted: read-out: Drug recovery.
Series [17] in a line: AUC (0 to t) in Wistar rat at 3 mg/kg, iv after 0.25 to 24 hrs by LC/MS/MS method. The format is ADME, organism-based. Also noted: time upper 24 hr, dose 3 mg/kg, time lower 0.25 hr, route intravenous. Particulars: in vivo. The method, boiled down: as §1
Series [18] is described as follows: Volume of distribution at steady state in Wistar rat at 3 mg/kg, iv after 0.25 to 24 hrs by LC/MS/MS method. The class given is ADME, organism-based. Particulars: in vivo, read-out: Vdss. The method, boiled down:
as §1

The nature of series [19]: Clearance in Wistar rat at 3 mg/kg, iv after 0.25 to 24 hrs by LC/MS/MS method. The class given is ADME, organism-based. Particulars: in vivo. The method, boiled down: as §1
Series [20] can be described thus: Half life in Wistar rat at 3 mg/kg, iv after 0.25 to 24 hrs by LC/MS/MS method. The format is ADME, organism-based. To be noted: in vivo. The method, boiled down:
as §1

For series [21], the system named is Rattus norvegicus. The experiment in a line: Clearance in Wistar rat at 1 mg/kg, iv after 1 hr by LC/MS/MS method. Particulars: in vivo, BLD = below limit of detection. The class given is ADME, organism-based. The method, boiled down:
as §1

In series [22] the test system is Rattus norvegicus. Briefly: Plasma concentration in Wistar rat at 1 mg/kg, iv after 1 hr by LC/MS/MS method. The format is ADME, organism-based. Particulars: in vivo, BLD = below limit of detection. The method, boiled down:
as §1

For `C[C@H](O)[C@@H](CCc1cccc(C(F)(F)F)c1)n1cnc(C(N)=O)c1`, the half-life was > 30 min in series [1], > 30 min in series [9], 56.4 min in series [13] and > 30 min in series [15]. The Drug metabolism is 0.04 nmol/min/mg in series [2], 0.06 nmol/min/mg in series [5] and 0.04 nmol/min/mg in series [10]. For the same molecule, the remaining at 0.5 h in [3] amounted to 92%; in series [4] it was 89%; in series [6], 94%; in [7] it was 93%; in series [8], 79%; in [16], 87%. Moreover, the AUC(0-t) in series [11] was 1.42 µM·h. The clearance in series [12] came to 33.3 mL/min/kg. Moreover, the Ki on Adenosine deaminase is 5.9 nM. Also, in series [14], the Vd was found to be 2 L/kg.
Consider `C[C@H](O)[C@@H](CCc1cccc(C(F)(F)F)c1)n1cnc2c(N)ncnc21`, for which the half-life in series [1] is > 30 min; in [20], < 30 min; in series [9], > 30 min; in [15], > 30 min. The molecule further had an AUC(0-t) in series [17] of 1.61 µM·h. In addition, in series [18], the Vd was 1.88 L/kg. In series [19], the clearance was found to be 85 mL/min/kg. The Drug metabolism in series [2] was found to be 0.04 nmol/min/mg; in series [5], 0.06 nmol/min/mg; in [10] it was 0.08 nmol/min/mg. Further, the remaining at 0.5 h in [3] was 91%; in [4] it was 74%; in [6] it was 95%; in series [7], 89%; in [8], 80%; in series [16] it was 86%. Besides, the Ki on Adenosine deaminase is 1.1 nM.
`C[C@H](O)[C@@H](CCc1ccc(C(F)(F)F)cc1)n1cnc2c(N)ncnc21`: the half-life in [1] is > 30 min; in series [20] it was 133 min; in series [9], > 30 min; in [15], > 30 min. The molecule also registered an AUC(0-t) in series [17] of 2.21 µM·h. Moreover, the Vd in series [18] stood at 7.01 L/kg. Besides, in [19], the clearance was 59 mL/min/kg. For the same molecule, the Drug metabolism in series [2] is listed as < 0.04 nmol/min/mg; in [5], < 0.04 nmol/min/mg; in series [10], 0.04 nmol/min/mg. For the same molecule, the remaining at 0.5 h in series [3] stood at 93%; in series [4] it was 85%; in series [6] it was 95%; in series [7] it was 94%; in [8], 99%; in [16], 93%. At Adenosine deaminase, the Ki stood at 5.2 nM.
For `CCCCCC[C@H]([C@H](C)O)n1cnc2c(N)ncnc21` [(+)-EHNA], the CL result in the series with Rattus norvegicus [21] was “Bld”. The AUC(0-t) in series [11] amounted to 0.35 µM·h. In addition, the Cp entry with Rattus norvegicus [22] is recorded as “Bld”. In addition, the Ki at Adenosine deaminase amounted to 2.2 nM.
